From PMC2835692 (Journal of cardiovascular pharmacology, 2009)
Read-outs that look alike come from different tables or passages of the source.

Tests used:
[1] = target: T1, recombinant human MMP-1 catalytic domain (Homo sapiens, UniProt P03956); test: Recombinant MMP fluorescent assay, MMP-1; type: biochemical; details: read-out: IC50 MMP-1; 1 hour preincubation at 37°C
T1 sequence (P03956 100-269 limits assumed): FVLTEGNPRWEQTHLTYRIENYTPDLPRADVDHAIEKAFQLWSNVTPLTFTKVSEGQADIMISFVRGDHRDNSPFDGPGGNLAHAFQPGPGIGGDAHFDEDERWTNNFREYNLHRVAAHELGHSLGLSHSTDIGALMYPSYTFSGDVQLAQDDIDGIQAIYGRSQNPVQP

[2] = target: T2, recombinant human MMP-7 catalytic domain (Homo sapiens, UniProt P09237); test: Recombinant MMP fluorescent assay, MMP-7; type: biochemical
T2 sequence (P09237 95-267): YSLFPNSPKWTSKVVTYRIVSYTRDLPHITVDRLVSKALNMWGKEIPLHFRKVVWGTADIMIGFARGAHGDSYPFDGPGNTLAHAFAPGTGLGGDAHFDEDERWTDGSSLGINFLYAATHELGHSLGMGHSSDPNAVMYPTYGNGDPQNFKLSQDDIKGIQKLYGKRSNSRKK
Procedure, shortened: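 Kit-based fluorogenic substrate assay. Test compound was dissolved in DMSO, with 0.005% final DMSO in buffer (50 mM HEPES, 10 mM CaCl2, 0.05% Brij-35, pH 7.5). Substrate was added to start the reaction. Fluorescence (ex 335/em 405 nm) was read every 60 s for 30 min, with 1 s shaking between reads. Rates came from linear kinetic regions; IC50 from activity versus log[inhibitor]. o-Phenanthroline confirmed MMP-dependent cleavage.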

[3] = target: recombinant human MMP-9 catalytic domain (Homo sapiens, UniProt P14780); test: Recombinant MMP fluorescent assay, MMP-9; type: biochemical; details: read-out: IC50 MMP-9; 1 hour preincubation at 37°C
Chain of recombinant human MMP-9 catalytic domain (P14780 107-444 limits assumed): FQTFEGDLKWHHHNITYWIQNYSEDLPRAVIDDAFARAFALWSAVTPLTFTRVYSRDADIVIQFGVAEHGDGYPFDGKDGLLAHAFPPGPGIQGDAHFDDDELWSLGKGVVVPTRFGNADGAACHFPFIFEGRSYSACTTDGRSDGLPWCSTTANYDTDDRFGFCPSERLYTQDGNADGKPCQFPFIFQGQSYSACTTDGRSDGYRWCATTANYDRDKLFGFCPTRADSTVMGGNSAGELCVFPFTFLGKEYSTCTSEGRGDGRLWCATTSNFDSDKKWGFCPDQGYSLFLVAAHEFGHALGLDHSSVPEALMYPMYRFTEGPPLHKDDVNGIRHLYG

[4] = target: recombinant human MMP-12 catalytic domain (Homo sapiens, UniProt P39900); test: Recombinant MMP fluorescent assay, MMP-12; type: biochemical
Chain of recombinant human MMP-12 catalytic domain (P39900 106-263 limits assumed): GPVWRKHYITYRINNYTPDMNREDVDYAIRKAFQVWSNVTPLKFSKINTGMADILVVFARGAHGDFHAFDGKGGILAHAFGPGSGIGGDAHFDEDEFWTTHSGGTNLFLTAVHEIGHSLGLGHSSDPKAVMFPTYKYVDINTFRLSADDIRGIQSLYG

[5] = target: recombinant human MMP-2 catalytic domain (Homo sapiens, UniProt P08253); test: Recombinant MMP fluorescent assay, MMP-2; type: biochemical; details: read-out: IC50 MMP-2; 1 hour preincubation at 37°C
Chain of recombinant human MMP-2 catalytic domain (P08253 110-446 limits assumed): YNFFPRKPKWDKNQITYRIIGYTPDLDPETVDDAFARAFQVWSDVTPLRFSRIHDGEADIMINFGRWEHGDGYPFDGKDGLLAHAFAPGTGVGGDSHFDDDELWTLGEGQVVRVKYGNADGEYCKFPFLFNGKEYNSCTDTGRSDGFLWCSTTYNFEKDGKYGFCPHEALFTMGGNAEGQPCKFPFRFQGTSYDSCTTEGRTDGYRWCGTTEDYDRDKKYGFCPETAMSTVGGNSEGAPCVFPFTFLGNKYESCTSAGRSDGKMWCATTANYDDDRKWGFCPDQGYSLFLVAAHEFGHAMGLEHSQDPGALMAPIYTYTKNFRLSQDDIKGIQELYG

[6] = system: isolated infarcted rat hearts; test: Langendorff isolated perfused rat heart, infarction; details: 5 μM
[7] = target: recombinant human MMP-3 catalytic domain (Homo sapiens, UniProt P08254); test: Recombinant MMP fluorescent assay, MMP-3; type: biochemical; details: read-out: IC50 MMP-3; 1 hour preincubation at 37°C
Chain of recombinant human MMP-3 catalytic domain (P08254 100-272 limits assumed): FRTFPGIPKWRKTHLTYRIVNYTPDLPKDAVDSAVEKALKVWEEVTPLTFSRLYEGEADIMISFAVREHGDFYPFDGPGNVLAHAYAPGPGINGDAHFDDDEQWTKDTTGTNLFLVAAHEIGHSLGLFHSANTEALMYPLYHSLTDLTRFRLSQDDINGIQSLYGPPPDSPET

[8] = system: isolated stunned rat hearts; test: Langendorff isolated perfused rat heart, stunning; details: for Improvement in RPP versus controls: at 30-minute reperfusion; for Coronary flow rates versus controls: during reperfusion; for cTnI release versus controls: after ischemia
[9] = system: cocultured neonatal rat cardiac fibroblasts/myocytes; test: MTT cell viability assay; type: cell-based; details: 24 hours incubation
[10] = target: recombinant human MMP-8 catalytic domain (Homo sapiens, UniProt P22894); test: Recombinant MMP fluorescent assay, MMP-8; type: biochemical; details: read-out: IC50 MMP-8; 1 hour preincubation at 37°C
Chain of recombinant human MMP-8 catalytic domain (P22894 100-262 limits assumed): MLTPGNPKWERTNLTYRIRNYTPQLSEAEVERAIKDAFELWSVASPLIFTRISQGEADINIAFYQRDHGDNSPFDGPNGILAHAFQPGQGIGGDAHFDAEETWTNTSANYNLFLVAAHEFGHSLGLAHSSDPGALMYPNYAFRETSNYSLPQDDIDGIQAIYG

[11] = target: recombinant human MMP-13 catalytic domain (Homo sapiens, UniProt P45452); test: Recombinant MMP fluorescent assay, MMP-13; type: biochemical; details: read-out: IC50 MMP-13; 1 hour preincubation at 37°C
[12] = read-out: IC50 MMP-7, 1 hour preincubation at 37°C
[13] = read-out: IC50 MMP-12, 1 hour preincubation at 37°C

O=C(NCc1ccc(-c2ccccc2)cc1)c1cccc(=O)n1O [1,2-HOPO-2]
IC50 [1]: > 50 µM
IC50 [2, 12]: > 50 µM
IC50 [3]: 27.1 µM
IC50 [4, 13]: 0.018 µM
IC50 [5]: 0.92 µM
Reduction of collagen degradation versus controls ([6]; 30-minute global ischemia (infarction), opalation): ~ 60%
Collagen degradation (opalation) ([6]; 30-minute global ischemia (infarction), controls 1.53 ± 0.66): 0.56 ± 0.29 AFU
Troponin I release ([6]; 30-minute global ischemia, data not shown): significantly reduced troponin I release
Coronary flow rates versus controls ([6]; conditions of infarction, data not shown): higher coronary flow rates versus controls
Improved recovery in RPP versus controls ([6]; infarcted hearts, at 30-minute reperfusion): ~ 17%
RPP in treated hearts ([6]; infarcted hearts, at 30-minute reperfusion, controls 28%): 45%
IC50 [7]: 0.56 µM
Peak systolic pressure (PSP) ([8]; 5 μM, data not shown): significant rise in PSP
Reduction in myocardial edema versus controls ([8]; 5 μM, stunned hearts): ~ 10%
Collagen damage (opalation) ([8]; 5 μM, stunned hearts (20-minute GNFI), controls 1.49 ± 1.0): 1.45 ± 0.89 AFU
Improvement in RPP versus controls ([8]; 5 μM, stunned hearts): ~ 23%
Coronary flow rates versus controls ([8]; 5 μM, stunned hearts): higher coronary flow rates versus controls
Reduction in ventricular wet weight versus controls ([8]; 5 μM, stunned hearts, end of reperfusion): ~ 15%
Ventricular wet weight ([8]; 5 μM, stunned hearts, end of reperfusion, controls 820 ± 72): 700 ± 34 mg
Wet to dry weight ratio (edema) ([8]; 5 μM, stunned hearts, controls 5.4 ± 0.21): 4.9 ± 0.02
Reduction of muscle damage ([8]; abstract, troponin I): ~ 25%
Improvement in coronary flow rates ([8]; abstract, versus controls): ~ 22%
cTnI release versus controls ([8]; stunned hearts): significant reductions in cTnI release versus controls
Concentration without compromise of cell viability (lack of cytotoxicity) ([9]; 0.01-1000 μM tested): < 10 µM
IC50 [10]: 0.086 µM
IC50 [11]: 4.1 µM

COc1ccc(S(=O)(=O)N(Cc2cccnc2)[C@@H](C(=O)NO)C(C)C)cc1 [CGS27023A]
IC50 ([2]; IC50 MMP-7, 1 hour preincubation at 37°C): 0.5 µM
IC50 ([4]; IC50 MMP-12, 1 hour preincubation at 37°C): < 0.05 µM
IC50 ([4]; IC50 MMP-12, as stated in discussion text): ≤ 0.05 µM
Improvement in RPP versus controls ([8]; 5 μM, stunned hearts): ~ 8%
Coronary flow rates versus controls ([8]; 5 μM, stunned hearts): did not improve coronary flow rates
cTnI release versus controls ([8]; stunned hearts): no significant changes in cTnI release

CC(C)[C@H](NS(=O)(=O)c1ccc(-c2ccc(Br)cc2)cc1)C(=O)O [PD166793, reference compound]
IC50 [2, 12]: 3 µM
IC50 [3]: 3 µM
IC50 [4, 13]: < 0.05 µM
Improvement in RPP versus controls ([8]; 5 μM, stunned hearts): ~ 8%
Coronary flow rates versus controls ([8]; 5 μM, stunned hearts): did not improve coronary flow rates
cTnI release versus controls ([8]; stunned hearts): no significant changes in cTnI release
Concentration with loss of cell viability [9]: greater than 10 μM
IC50 [10]: < 0.05 µM
